The list is not random: actives were taken first. Their share in the collection is about 3%.
HNF4A DNA FP: change in binding of human HNF4 alpha to DNA. 360,000 compounds, 0.3% hits. P41235. HNF4a-FITC DNA binding, fluorescence polarization, 1 h. activity change, % at 10 µM; in the data active = activity change above about 30%, passing the limit was not always enough
Myeloid diff MLP: promotes myeloid progenitor differentiation | ER-HoxA9 myeloid progenitors, lysozyme-GFP differentiation, flow cytometry | calls only at 10 µM | 360,000 compounds, 1% hits;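 active = normalized GFP-positive differentiation at or above the plate's own cutoff, the solvent-only control mean plus 3 SD; inconclusive = no clear call, values can overlap the other calls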;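 also: cells exposed to compound for four days before flow analysis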
Granule exo inh: blocks lytic granule exocytosis; inhibition, % at 10 µM; TALL-104 LAMP-1 surface exposure, flow cytometry; cells stimulated with thapsigargin and PMA; 360,000 compounds, 0.66% hits;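 active = inhibition above about 55%, limit read from the data; inconclusive = no clear call, values can overlap the other calls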
DSG3 Ab inh: blocks pemphigus antibody binding to human desmoglein-3. P32926. DSG3-coupled beads, scFv-anti-DSG3-GFP binding, flow cytometry; hits give low values. binding (percent of control), % at 10 µM. 310,000 compounds, 0.48% hits. AID 588358;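 active = binding more than 3 SD below its plate's average and above zero; inconclusive = below that plate limit but binding exactly zero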;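 also: hits lower antibody fragment binding to DSG3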
SENP1 inh: SENP1 (human) catalytic domain inhibition; Q9P0U3; recombinant SENP1 catalytic domain, CyPet-SUMO1-YPet FRET cleavage; inhibition, % at 10 µM; 360,000 compounds, 0.21% hits; AID 624204;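 active = inhibition at least 30% at 10 µM, raw YFP signal under a set limit, fluorescence ratio 0.5 to 1.5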
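system = hSENP1 catalytic domain, recombinant | reagent = SFCypet-SUMO1-SFYpet substrate at 25 nM | doses = one dose per compound, 10 µM, 0.5% DMSO | incubation = enzyme reaction for 50 min at room temperature, dark | measured by = FRET, CFP and YFP emission | controls = no-enzyme low, enzyme-DMSO high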
Cardio protect: protects H9c2 cardiomyocytes from peroxide injury; AID 588492; H2O2 injury protection, ATPLite, 2 h; 360,000 compounds, 0.63% hits; protection from H2O2 cell death, % at 20 µM;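 active = compounds giving at least 50% protection of heart cells from peroxide-induced death in the single-dose screen, raw or plate-pattern-corrected value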
Hits are given with their value; - = inactive; ? = inconclusive; . = no result given; + = active, no number; ! = not active in a repeat.

SMILES | HNF4A DNA FP | Myeloid diff MLP | Granule exo inh | DSG3 Ab inh | SENP1 inh | Cardio protect
COc1ccc(Nc2nc(-c3ccc(OC)cc3)cs2)cc1 | - | - | - | - | - | -
Cc1ccc(Oc2ccc(OCC(=O)NC(CC(C)C)C(=O)O)cc2)cc1 (centres undefined) | - | - | - | - | - | -
CCOc1ccc(CCNC(=O)COC(=O)Cn2cnc3ccccc3c2=O)cc1OCC | - | + | - | - | - | -
COc1ccccc1NC(=O)c1ccc(-c2ccc(Br)cc2)o1 | - | + | - | ? | - | -
COc1ccccc1CNC(=O)C1CCN(S(=O)(=O)c2ccc3c(c2)C(C)(C)C(=O)N3C)CC1 | - | - | - | - | - | -
COc1cc(-c2cc(NC(C)=O)c3ncc(-c4ccccc4)n3c2)cc(OC)c1OC | - | - | - | . | - | 70
Cc1ccc2c(c1)C(=O)N1[C@H]3c4cc(C)ccc4OC[C@@H]3[C@H](c3ccccc3)[C@]1(C)C(=O)N2 | - | + | - | - | - | -
CCCCn1nc2cc(C(=O)NCCc3cccs3)ccc2c1OCC | - | - | - | - | - | -
COc1ccc(C2NC(=O)C(C#N)=C(S)N2c2ccccc2)cc1OC (centres undefined) | - | - | - | - | - | -
O=S(=O)(Nc1cc(F)ccc1F)c1cccc2nonc12 | - | - | - | - | - | -
CCN1CCc2c(sc(NC(=O)CN3C(=O)c4ccccc4C3=O)c2C(N)=O)C1 | - | - | - | - | - | -
Cc1ccc(C2=NN(S(C)(=O)=O)C(c3ccc4c(c3)OCO4)C2)cc1 (centres undefined) | 51 | + | - | - | - | -
COc1ccc(C)cc1S(=O)(=O)N1c2ccc(C)cc2C2CN(C)CCC21 (centres undefined) | - | - | - | - | - | -
C[c-]1[c-](C)[c-](C)[c-](C)[c-]1C.[Fe].c1cc2nccc(N3CCCC3)[c-]2c1 (centres undefined) | - | - | - | 80! | - | -
COc1ccc(/C=N/NC(=O)c2sccc2OCc2ccc(F)cc2)cc1OC | - | - | - | - | - | 53
COc1ccc(NS(=O)(=O)c2ccc(O)c(NS(=O)(=O)c3ccc(NC(C)=O)cc3)c2)cc1 | - | - | - | - | - | -
COC(=O)c1ccc(COc2ccc(/C=C(\C#N)c3nc4ccccc4[nH]3)cc2OC)o1 | - | ? | - | - | - | 70
Cc1nnsc1-c1nc2ccccc2n1C(CCc1ccccc1)c1nc2ccccc2[nH]1 (centres undefined) | - | - | - | . | - | .
O=C(Cn1[nH]c(=O)c2ccccc2c1=O)NCC1COc2ccccc2O1 (centres undefined) | - | - | - | . | - | 57
Cc1ccc(-c2nn(-c3ccccc3)c3[nH]c(=O)c(CNCc4ccccc4)cc23)cc1 | - | - | - | - | - | 51.6
COc1ccc(N2CCN(CC(=O)Nc3ccccc3C(=O)NC(C)c3ccccc3)CC2)cc1 (centres undefined) | - | + | - | - | - | -
COc1ccc(S(=O)(=O)N(C)C[C@H]2OCCCC[C@H](C)Oc3ccc(N(C)C)cc3C(=O)N([C@H](C)CO)C[C@@H]2C)cc1 | - | - | - | . | - | -
CSc1nnc(NC(=O)c2cc3ccccc3oc2=O)s1 | - | - | - | - | - | 55.3
O=C(N/N=C/c1ccc2c(c1)OCO2)c1ccc(COc2cccc3cccnc23)cc1 | - | + | - | - | - | -
Cc1ccc(Cl)cc1N1CCN(C(=O)c2cc3c(=O)n(C)c4ccccc4c3n2C)CC1 | - | + | - | - | - | -
SMILES | HNF4A DNA FP | Myeloid diff MLP | Granule exo inh | DSG3 Ab inh | SENP1 inh | Cardio protect
C=CCN1C(=O)[C@@H]2Cc3c([nH]c4ccccc34)C(c3cc(OC)c(OC)c(OC)c3)N2C1=S (some centres undefined) | - | + | - | - | - | -
CC(=O)O/N=C(\N)c1ccc(-c2csnn2)cc1 | - | - | - | . | - | -
CCOc1ccc(NC(=S)NC(=O)c2cccnc2)c([N+](=O)[O-])c1 | - | - | - | - | - | -
COc1ccc(NC(=O)c2ccc(CNc3c(NC4CCCCC4)c(=O)c3=O)cc2)c(OC)c1 | - | - | - | -2.5! | - | -
Cc1cc(C)c[n+](-c2nc3ccccc3nc2C(=C=[N-])C#N)c1 | 43.8! | - | - | - | - | -
Clc1cccc(-c2nc3ccc(Cl)cn3c2Cc2ccsc2)c1 | - | - | - | . | - | -
Cc1ccc(/C=C2/Sc3ccc(C(=O)N4CCN(c5ccccn5)CC4)cc3NC2=O)cc1 | - | - | - | - | - | -
CC(C)N1CCc2c(sc(NC(=S)NC(=O)c3ccccc3)c2C#N)C1 | 44 | + | - | - | - | -
